MBD2 DNA inh – MBD2-methylated oligo binding inhibition; hit rate 0.31% among 370,000; AID 686964; Q9UBB5; TR-FRET, MBD2 binding to methylated oligonucleotide; inhibition, % at 4.4 µM; in the data active = inhibition above about 13%
NSD2 inh – inhibitors of human histone methyltransferase NSD2 | NSD2 peptide methylation, AlphaScreen, 120 min | hit rate 0.54% among 310,000 | O96028 | inhibition, % at 12.5 µM; in the data active = inhibition above about 50%
TDP2 absorb – blocks human TDP2 phosphodiesterase activity; O95551; recombinant TDP2, T5PNP hydrolysis, p-nitrophenol absorbance 415 nm; inhibition, % at 12.8 µM; hit rate 0.34% among 370,000;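 active = inhibition above the mean of all tested compounds plus 3 SD, set per campaign, cut at about 25% in these data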;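 note: 0% = DMSO with enzyme and 100% = buffer with substrate but no TDP2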
Target sequence (O95551 whole entry, looked up): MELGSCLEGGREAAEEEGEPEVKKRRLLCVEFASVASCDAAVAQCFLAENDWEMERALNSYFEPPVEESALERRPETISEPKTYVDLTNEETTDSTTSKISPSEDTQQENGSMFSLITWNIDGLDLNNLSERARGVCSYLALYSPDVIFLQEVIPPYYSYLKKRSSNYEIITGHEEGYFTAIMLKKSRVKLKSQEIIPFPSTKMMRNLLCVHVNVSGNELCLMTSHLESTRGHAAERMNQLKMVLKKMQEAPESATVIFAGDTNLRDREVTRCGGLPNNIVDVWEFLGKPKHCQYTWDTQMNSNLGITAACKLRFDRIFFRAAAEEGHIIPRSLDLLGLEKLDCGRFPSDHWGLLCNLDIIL
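Incubation: 2 h at 37 °C; Test system: recombinant human TDP2; Quantity: enzyme 120 nM; Read-out basis: percent inhibition; Medium: 50 mM Tris-HCl pH 7.5 with Mg2+, KCl, DTT, BSA; Repeats: single replicate; Compound: 12.8 µM single point, 1% DMSO; Signal: epi absorbance; Reagent: 5 mM T5PNP chromogenic substrate; Benchmarks: no-enzyme high, DMSO-plus-enzyme low.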
UHRF1 MBD2 ctr – human UHRF1 methylated DNA binding inhibitors. inhibition, % at 4.4 µM. AID 687016. hit rate 0.75% among 370,000. UHRF1 binding to methylated oligo, TR-FRET. Q96T88; in the data active = inhibition above about 21%;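 note: UHRF1 SRA domain binding a hemimethylated CpG hairpin DNA probe; 0% = median of test compound wells and 100% = reference inhibitor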
LEDGF integ inh – blocks HIV-1 LEDGF/p75-dependent DNA integration; TR-FRET IN-LEDGF/p75 DNA integration, Eu/Cy5; inhibition, % at 3.7 µM; hit rate 0.64% among 370,000; AID 743269;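 active = inhibition above the screen-wide mean plus 3 SD, cut at about 13% in these data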;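 note: signal is the Cy5 over europium emission ratio at 671 and 618 nm; 0% = plate median of compound wells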
Casp6 inh – blocks human caspase-6 cleavage activity. P55212. AID 686996. hit rate 0.53% among 350,000. inhibition, % at 12.5 µM. purified caspase-6, Z-VEID-R110 cleavage fluorescence;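 active = mean inhibition across replicates at least about 35%, with every replicate also reaching that limit, limit read from the data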;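 note: 0% = median of neutral control wells and 100% = no fluorescence left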
Target sequence (P55212 24-179 limits assumed): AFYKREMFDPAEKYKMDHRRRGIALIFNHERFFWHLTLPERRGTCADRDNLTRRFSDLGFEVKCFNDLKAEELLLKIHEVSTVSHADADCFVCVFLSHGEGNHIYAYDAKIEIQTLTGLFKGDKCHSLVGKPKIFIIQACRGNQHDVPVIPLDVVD
Target sequence (P55212 194-293 limits assumed): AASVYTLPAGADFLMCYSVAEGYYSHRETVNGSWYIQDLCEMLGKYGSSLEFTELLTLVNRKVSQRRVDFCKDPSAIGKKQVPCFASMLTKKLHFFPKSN
IN multimer act – HIV-1 integrase multimerization activation, counter-screen; activation, % at 7.7 µM; TR-FRET HIV-1 integrase multimerization, biochemical; shares compounds with LEDGF integ inh; hit rate 17% among 2,000; in the data active = activation above about 8.9%
TR-FRET interf – TR-FRET optical interference, LEDGF/p75 integration counter-screen; AID 1053135; TR-FRET optical interference counterscreen, HIV-1 IN multimerization; shares compounds with LEDGF integ inh; 2,000 tested, under 10 active; inhibition, % at 7.7 µM;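 active = inhibition above the mean over all tested compounds plus 3 SD, which no compound reached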;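 note: 0% = integrase with antibodies and DMSO and 100% = antibodies without integrase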
LEDGF integ conf – LEDGF/p75-dependent HIV-1 integration inhibition, confirmation. inhibition, % at 3.7 µM. AID 1053136. shares compounds with LEDGF integ inh. hit rate 36% among 2,000. TR-FRET LEDGF/p75-dependent HIV-1 integration, biochemical; in the data active = inhibition above about 14%
* = called active by the depositor; nt = no result shown. Compounds with a hit are over-represented: about 1.9% of the library has one in this group of screens.

SMILES	MBD2 DNA inh	NSD2 inh	TDP2 absorb	UHRF1 MBD2 ctr	LEDGF integ inh	Casp6 inh	IN multimer act	TR-FRET interf	LEDGF integ conf
C[C@@H]1CCCCO[C@H](CN(C)C(=O)Nc2ccc(F)cc2)[C@H](C)CN([C@@H](C)CO)C(=O)c2cc(NC(=O)Nc3ccccc3)ccc2O1	nt	nt	nt	nt	nt	2	nt	nt	nt
CC(NC(=O)COc1ccccc1-c1ccccc1)c1ccccc1 (configuration not stated)	-9	-1	-17	4	6	2	nt	nt	nt
O=C(NCc1cnc2ccccn12)C1CCC(=O)N(Cc2ccccc2F)C1 (configuration not stated)	-1	-2	6	-1	17*	-9	0	2	-5
O=C(NC1CCCCC1)N1CC(=O)N2[C@H](C1)[C@H](c1ccc(-c3cccnc3)cc1)[C@@H]2CO	nt	nt	nt	nt	nt	1	nt	nt	nt
CCCNC(=O)N1C[C@@H](C)[C@@H](OC)CN(C)C(=O)c2ccc(NC(=O)CC)cc2OC[C@H]1C	nt	nt	nt	nt	nt	-1	nt	nt	nt
O=C(COC(=O)c1sc2ccccc2c1Cl)NCC1CCCCC1	2	-1	11	-1	16*	nt	-1	3	1
COC(=O)c1ccc2nc(-c3cccc(Br)c3)c(Cc3ccccc3OC)n2c1	6	nt	4	11	1	-3	nt	nt	nt
CCCN1C(=O)C(NC(C)=O)c2ccccc21 (configuration not stated)	9	-2	2	7	2	nt	nt	nt	nt
CC(C)N1CCc2c(sc(NC(=O)C(F)F)c2-c2nc3ccccc3s2)C1	2	-9	8	-37	2	nt	nt	nt	nt
Fc1ccc(CNc2ncccn2)cc1	-2	-2	4	2	14*	-2	2	-9	-5
CC1=NN(c2cccc(C(=O)O)c2)C(=O)/C1=C\C=C/c1ccccc1	-2	30	-8	-1	16*	nt	7	-24	16*
COCC(=O)OC1CCn2c1nc1c2C(=O)C(C)=C(NC(C)=O)C1=O (configuration not stated)	-3	nt	89*	13	16*	99*	6	-21	58*
O=C(O)CCN1C(=O)/C(=C/c2ccc(-c3nc4ccccc4s3)o2)SC1=S	4	17	-6	15	17*	nt	2	-10	16*
Cc1cc(NC(=O)CSc2nnc(-c3ccncc3)n2Cc2ccccc2)n(-c2ccccc2)n1	2	-3	8	2	70*	3	0	2	-4
O=C1c2ccccc2C(=O)c2c(Nc3ccc(CCO)cc3)ccc(O)c21	0	13	4	0	15*	1	14*	-51	0
C[C@@H]1CN([C@@H](C)CO)C(=O)c2cccc(NS(C)(=O)=O)c2O[C@@H]1CN(C)S(C)(=O)=O	nt	nt	nt	nt	nt	-3	nt	nt	nt
O=S(=O)(c1ccccc1F)N1C[C@H]2[C@@H](c3ccccc31)[C@@H](CO)N2Cc1ccc2c(c1)OCO2	nt	nt	nt	nt	nt	-2	nt	nt	nt
Cc1cccc(C(=O)N=c2c(C#N)cc3c(=O)n4cccc(C)c4nc3n2Cc2ccco2)c1	-10	nt	-10	0	17*	15	2	-11	35*
Cc1c(-c2cccc(Cl)c2)nc2ccccc2c1C(=O)NC1CC1	0	-1	-4	3	21*	0	0	0	-3
COc1cc(C2Nc3ccc4ncccc4c3C3=C2C(=O)CCC3)ccc1O (configuration not stated)	-13	-2	-3	-9	27*	nt	2	-10	-13
CCC(=O)Nc1nnc(S(=O)(=O)N2CCCC2)s1	-2	nt	11	-1	14*	-1	-2	12	-4
O=C(NCc1ccncc1)C1CCN(S(=O)(=O)c2cc(Cl)ccc2Cl)CC1	-1	-4	4	1	20*	0	0	-1	-8
COP(=O)(OC)c1ccc(NCc2cc(O)ccc2O)cc1	-2	26	-5	2	20*	53*	64*	-225	24*
Cc1noc(/C=C/N(C)C)c1S(=O)(=O)N1CCC(C(=O)O)CC1	-1	nt	5	3	17*	2	-1	7	2
CNC(=O)C[C@@H]1CC[C@H]2[C@@H](COc3ccc(NC(=O)Nc4ccc(C)cc4)cc3C(=O)N2C)O1	nt	nt	nt	nt	nt	1	nt	nt	nt
SMILES	MBD2 DNA inh	NSD2 inh	TDP2 absorb	UHRF1 MBD2 ctr	LEDGF integ inh	Casp6 inh	IN multimer act	TR-FRET interf	LEDGF integ conf
O=C(COC(=O)c1n[nH]c(=O)c2ccccc12)Nc1ccccc1F	-3	0	9	-1	14*	-1	0	-2	-1
CC(=O)c1ccc(NC(=O)CSc2nnc(-c3ccco3)c(-c3ccco3)n2)cc1	-1	29	7	20	35*	33	12*	-44	45*
O=S(=O)(Nc1ccc(O)c2ncccc12)c1ccccc1F	-11	nt	14	-6	29*	nt	1	-6	44*
Cc1ccc(S(=O)(=O)NN=C2CC3CCC2(C)C3(C)C)cc1 (configuration not stated)	2	4	0	0	17*	3	2	-9	-3
CCc1ccc(S(=O)(=O)Nc2ccncc2)cc1	0	-4	18	-4	4	-2	nt	nt	nt
C/C(CC(=O)Nc1ccccn1)=N\NC(=O)c1ccccc1O	-5	nt	-21	-5	38*	4	1	-4	46*
CCOC(=O)[C@]12CCCCC/C=C\1N(CCc1ccc(Cl)cc1)C(=O)[C@H]2CC(=O)NCCc1ccccc1OC	3	nt	3	-2	18*	nt	0	1	-4
Cc1ccc(-c2cc(C(=O)O)c3cc(Br)ccc3n2)o1	2	11	-9	9	14*	26	16*	-57	7
O=C(/C=C/c1ccco1)Nc1nc(-c2ccccn2)cs1	3	1	-3	4	16*	-2	3	-14	16*
O=C1NC(=Nc2ccccc2)S/C1=C\C=C\c1ccco1	4	5	5	13	34*	15	16*	-57	58*
C[C@H]1CN([C@@H](C)CO)C(=O)c2cc(NC(=O)Nc3ccccc3)ccc2O[C@H]1CN(C)C(=O)Nc1ccccc1	nt	nt	nt	nt	nt	-1	nt	nt	nt
